In brackets after ≈: the same amount, converted by molar mass.
What was measured:
Type in all cases: functional
[1] = system: Radical scavenging activity; assay: Antioxidant activity assessed as DPPH free radical scavenging activity at 0.8 ug/mL after 20 min by UV-Vis spectrophotometric analysis
How it was run: (§1)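 DPPH radical scavenging: samples held at room temperature for 20 min in the dark, then absorbance read at 517 nm. Control was DMSO without compound; methanol used for baseline correction. Percent scavenging calculated from absorbance relative to control.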

[2] = system: Radical scavenging activity; assay: Antioxidant activity assessed as DPPH free radical scavenging activity at 0.4 ug/mL after 20 min by UV-Vis spectrophotometric analysis; how it was run: as §1
[3] = system: Radical scavenging activity; assay: Antioxidant activity assessed as DPPH free radical scavenging activity at 0.2 ug/mL after 20 min by UV-Vis spectrophotometric analysis; how it was run: as §1
[4] = system: Radical scavenging activity; assay: Antioxidant activity assessed as DPPH free radical scavenging activity at 0.1 ug/mL after 20 min by UV-Vis spectrophotometric analysis; how it was run: as §1
[5] = system: Radical scavenging activity; assay: Antioxidant activity assessed as DPPH free radical scavenging activity after 20 min by UV-Vis spectrophotometric analysis; parameters: concentration or dose not given beside the values
How it was run: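 DPPH radical scavenging: samples were held at room temperature for 20 min in the dark, and absorbance was read at 517 nm. The control contained DMSO without compound, and methanol was used for baseline correction. Scavenging percentage was calculated from the absorbances.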

[6] = system: Radical scavenging activity; assay: Antioxidant activity assessed as DPPH free radical scavenging activity at 4 ug/mL after 20 min by UV-Vis spectrophotometric analysis; how it was run: as §1
[7] = system: Radical scavenging activity; assay: Antioxidant activity assessed as DPPH free radical scavenging activity at 2 ug/mL after 20 min by UV-Vis spectrophotometric analysis; how it was run: as §1
[8] = system: Radical scavenging activity; assay: Antioxidant activity assessed as DPPH free radical scavenging activity at 3 ug/mL after 20 min by UV-Vis spectrophotometric analysis; how it was run: as §1
[9] = system: Radical scavenging activity; assay: Antioxidant activity assessed as DPPH free radical scavenging activity at 1 ug/mL after 20 min by UV-Vis spectrophotometric analysis; how it was run: as §1
[10] = system: Radical scavenging activity; assay: Antioxidant activity assessed as DPPH free radical scavenging activity at 0.6 ug/mL after 20 min by UV-Vis spectrophotometric analysis; how it was run: as §1

O=C(O)c1cc(O)c(O)c(O)c1 [GALLIC ACID] gave an Activity [1] of 34.4%, an Activity [2] of 21.4% and an Activity [3] of 15.8%. It also gave an Activity [4] of 13.9%, an Activity [5] of 21.4% and an IC50 [5] of 1.28 µg/mL (≈ 7.52 µM). For the same compound, the Activity [6] was 89.9%, the Activity [7] was 73.6% and the Activity [8] was 88.9%. The Activity [9] was 41% and the Activity [10] was 28%.

— ChEMBL document CHEMBL3045565, “Microwave synthesis, characterization and bio-efficacy evaluation of novel chalcone based 6-carbethoxy-2-cyclohexen-1-one and 2H-indazol-3-ol derivatives” (Eur J Med Chem, 2013)
